Source: ChEMBL document CHEMBL4325889, “Natural products hybrids: 3,5,4'-Trimethoxystilbene-5,6,7-trimethoxyflavone chimeric analogs as potential cytotoxic agents against diverse human cancer cells” (Eur J Med Chem, 2019)

How the values were obtained:
Format in all cases: functional
[1] = tested on: SW-620; test: Growth inhibition of human SW620 cells at 10 uM after 48 hrs by SRB assay relative to control; conditions: SW-620, 48 h, read-out: GI
How it was run: (§1)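 NCI screen against its human cancer cell line panel by the standard NCI protocol, SRB protein stain. Single dose of 10 μM. Percent growth inhibition versus control; values above 100% mean the cell population fell below the starting number. Each value is the mean of duplicates.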

[2] = tested on: OVCAR-4; test: Growth inhibition of human OVCAR4 cells at 10 uM after 48 hrs by SRB assay relative to control; conditions: OVCAR-4, 48 h, read-out: GI
How it was run: (§2)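 Screened at the National Cancer Institute by the standard NCI protocol using the sulforhodamine B assay, which measures cellular protein. Single dose of 10 µM. Result is percent growth inhibition; values above 100% mean cell number fell below the initial population. Values are the average of duplicates.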

[3] = tested on: MCF7; test: Growth inhibition of human MCF7 cells at 10 uM after 48 hrs by SRB assay relative to control; conditions: MCF7, 48 h, read-out: GI; how it was run: as §2
[4] = tested on: SNB-19; test: Growth inhibition of human SNB19 cells at 10 uM after 48 hrs by SRB assay relative to control; conditions: SNB-19, 48 h, read-out: GI; how it was run: as §1
[5] = tested on: A549; test: Growth inhibition of human A549 cells at 10 uM after 48 hrs by SRB assay relative to control; conditions: A549, 48 h, read-out: GI; how it was run: as §2
[6] = tested on: RXF 393; test: Growth inhibition of human RXF393 cells at 10 uM after 48 hrs by SRB assay relative to control; conditions: RXF 393, 48 h, read-out: GI; how it was run: as §2
[7] = tested on: SNB-75; test: Growth inhibition of human SNB75 cells at 10 uM after 48 hrs by SRB assay relative to control; conditions: SNB-75, 48 h, read-out: GI; how it was run: as §1
[8] = tested on: HCT-15; test: Growth inhibition of human HCT15 cells at 10 uM after 48 hrs by SRB assay relative to control; conditions: HCT-15, 48 h, read-out: GI; how it was run: as §2
[9] = tested on: UACC-62; test: Growth inhibition of human UACC62 cells at 10 uM after 48 hrs by SRB assay relative to control; conditions: UACC-62, 48 h, read-out: GI; how it was run: as §1
[10] = tested on: SK-MEL-5; test: Growth inhibition of human SK-MEL-5 cells at 10 uM after 48 hrs by SRB assay relative to control; conditions: SK-MEL-5, 48 h, read-out: GI; how it was run: as §2
[11] = tested on: SN12C; test: Growth inhibition of human SN12C cells at 10 uM after 48 hrs by SRB assay relative to control; conditions: read-out: GI; how it was run: as §2
[12] = tested on: TK-10; test: Growth inhibition of human TK10 cells at 10 uM after 48 hrs by SRB assay relative to control; conditions: TK-10, 48 h, read-out: GI; how it was run: as §1
[13] = tested on: ACHN; test: Growth inhibition of human ACHN cells at 10 uM after 48 hrs by SRB assay relative to control; conditions: read-out: GI; how it was run: as §2
[14] = tested on: HCC 2998; test: Growth inhibition of human HCC2998 cells at 10 uM after 48 hrs by SRB assay relative to control; conditions: HCC 2998, 48 h, read-out: GI; how it was run: as §2
[15] = tested on: SR; test: Growth inhibition of human SR cells at 10 uM after 48 hrs by SRB assay relative to control; conditions: read-out: GI; how it was run: as §1
[16] = tested on: DU-145; test: Growth inhibition of human DU145 cells at 10 uM after 48 hrs by SRB assay relative to control; conditions: DU-145, 48 h, read-out: GI; how it was run: as §2
[17] = tested on: NCI-H522; test: Growth inhibition of human NCI-H522 cells at 10 uM after 48 hrs by SRB assay relative to control; conditions: NCI-H522, 48 h, read-out: GI; how it was run: as §2
[18] = tested on: Hs-578T; test: Growth inhibition of human Hs 578T cells at 10 uM after 48 hrs by SRB assay relative to control; conditions: read-out: GI; how it was run: as §2
[19] = tested on: K562; test: Growth inhibition of human K562 cells at 10 uM after 48 hrs by SRB assay relative to control; conditions: K562, 48 h, read-out: GI; how it was run: as §2
[20] = tested on: SK-MEL-28; test: Growth inhibition of human SK-MEL-28 cells at 10 uM after 48 hrs by SRB assay relative to control; conditions: SK-MEL-28, 48 h, read-out: GI; how it was run: as §2
[21] = tested on: MDA-MB-435; test: Growth inhibition of human MDA-MB-435 cells at 10 uM after 48 hrs by SRB assay relative to control; conditions: MDA-MB-435, 48 h, read-out: GI; how it was run: as §2
[22] = tested on: KM12; test: Growth inhibition of human KM12 cells at 10 uM after 48 hrs by SRB assay relative to control; conditions: KM12, 48 h, read-out: GI; how it was run: as §2
[23] = tested on: OVCAR-3; test: Growth inhibition of human OVCAR3 cells at 10 uM after 48 hrs by SRB assay relative to control; conditions: OVCAR-3, 48 h, read-out: GI; how it was run: as §2
[24] = tested on: CCRF-CEM; test: Growth inhibition of human CCRF-CEM cells at 10 uM after 48 hrs by SRB assay relative to control; conditions: read-out: GI; how it was run: as §2
[25] = tested on: MOLT-4; test: Growth inhibition of human MOLT4 cells at 10 uM after 48 hrs by SRB assay relative to control; conditions: MOLT-4, 48 h, read-out: GI; how it was run: as §2
[26] = tested on: UACC-257; test: Growth inhibition of human UACC257 cells at 10 uM after 48 hrs by SRB assay relative to control; conditions: UACC-257, 48 h, read-out: GI; how it was run: as §1
[27] = tested on: NCI-H226; test: Growth inhibition of human NCI-H226 cells at 10 uM after 48 hrs by SRB assay relative to control; conditions: NCI-H226, 48 h, read-out: GI; how it was run: as §2
[28] = tested on: RPMI-8226; test: Growth inhibition of human RPMI8226 cells at 10 uM after 48 hrs by SRB assay relative to control; conditions: RPMI-8226, 48 h, read-out: GI; how it was run: as §2
[29] = tested on: OVCAR-8; test: Growth inhibition of human OVCAR8 cells at 10 uM after 48 hrs by SRB assay relative to control; conditions: OVCAR-8, 48 h, read-out: GI; how it was run: as §2
[30] = tested on: NCI-H460; test: Growth inhibition of human NCI-H460 cells at 10 uM after 48 hrs by SRB assay relative to control; conditions: NCI-H460, 48 h, read-out: GI; how it was run: as §2
[31] = tested on: NCI-H23; test: Growth inhibition of human NCI-H23 cells at 10 uM after 48 hrs by SRB assay relative to control; conditions: NCI-H23, 48 h, read-out: GI; how it was run: as §2
[32] = tested on: MDA-MB-468; test: Growth inhibition of human MDA-MB-468 cells at 10 uM after 48 hrs by SRB assay relative to control; conditions: MDA-MB-468, 48 h, read-out: GI; how it was run: as §2
[33] = tested on: HOP-62; test: Growth inhibition of human HOP62 cells at 10 uM after 48 hrs by SRB assay relative to control; conditions: HOP-62, 48 h, read-out: GI; how it was run: as §2
[34] = tested on: Malme-3M; test: Growth inhibition of human MALME-3M cells at 10 uM after 48 hrs by SRB assay relative to control; conditions: read-out: GI; how it was run: as §2
[35] = tested on: 786-0; test: Growth inhibition of human 786-0 cells at 10 uM after 48 hrs by SRB assay relative to control; conditions: 786-0, 48 h, read-out: GI; how it was run: as §2

| SMILES | inhibition of growth at 10 µM [1] [%] | inhibition of growth at 10 µM [2] [%] | inhibition of growth at 10 µM [3] [%] | inhibition of growth at 10 µM [4] [%] | inhibition of growth at 10 µM [5] [%] | inhibition of growth at 10 µM [6] [%] | inhibition of growth at 10 µM [7] [%] | inhibition of growth at 10 µM [8] [%] | inhibition of growth at 10 µM [9] [%] | inhibition of growth at 10 µM [10] [%] | inhibition of growth at 10 µM [11] [%] | inhibition of growth at 10 µM [12] [%] | inhibition of growth at 10 µM [13] [%] | inhibition of growth at 10 µM [14] [%] | inhibition of growth at 10 µM [15] [%] | inhibition of growth at 10 µM [16] [%] | inhibition of growth at 10 µM [17] [%] | inhibition of growth at 10 µM [18] [%] | inhibition of growth at 10 µM [19] [%] | inhibition of growth at 10 µM [20] [%] | further results |
| --- | --- | --- | --- | --- | --- | --- | --- | --- | --- | --- | --- | --- | --- | --- | --- | --- | --- | --- | --- | --- | --- |
| COc1ccc(C(=O)Nc2cccc(-c3cc(=O)c4c(O)c(OC)c(OC)cc4o3)c2)cc1 | 9.52 | 4.66 | 9.78 | 34.1 | 15.1 | 4.27 | 32.5 | 7.47 | 33.7 | 16.2 | 25.7 | 18.4 | 23.7 | 19.4 | 20.8 | 5.4 | 34.4 | 25.8 | 11.9 | 9.4 | inhibition of growth at 10 µM [21]: 5.59%; inhibition of growth at 10 µM [22]: -0.05%; inhibition of growth at 10 µM [23]: -0.49%; inhibition of growth at 10 µM [24]: 11.9%; inhibition of growth at 10 µM [25]: 19.1%; inhibition of growth at 10 µM [26]: 13.6%; inhibition of growth at 10 µM [27]: 41.4%; inhibition of growth at 10 µM [28]: 25.2%; inhibition of growth at 10 µM [29]: 35.5%; inhibition of growth at 10 µM [30]: 17.4%; inhibition of growth at 10 µM [31]: 15.7%; inhibition of growth at 10 µM [32]: -6.18%; inhibition of growth at 10 µM [33]: 30.2%; inhibition of growth at 10 µM [34]: 0.28%; inhibition of growth at 10 µM [35]: 24.5% |
| COc1ccccc1NC(=O)c1cccc(-c2cc(=O)c3c(O)c(OC)c(OC)cc3o2)c1 | -0.74 | 3.74 | 7.54 | 6.18 | 18.5 | 21.8 | 13 | 13 | 26.5 | 3.77 | 5.99 | 14.1 | 9.27 | -2.45 | 21.5 | 5.49 | 26.6 | 3.9 | 22.1 | 5.62 | inhibition of growth at 10 µM [21]: 2.77%; inhibition of growth at 10 µM [22]: 0.81%; inhibition of growth at 10 µM [23]: -0.89%; inhibition of growth at 10 µM [24]: 39.8%; inhibition of growth at 10 µM [25]: 27.9%; inhibition of growth at 10 µM [26]: 1.19%; inhibition of growth at 10 µM [27]: 23.9%; inhibition of growth at 10 µM [28]: 45.4%; inhibition of growth at 10 µM [29]: 35.2%; inhibition of growth at 10 µM [30]: -3.83%; inhibition of growth at 10 µM [31]: 13.9%; inhibition of growth at 10 µM [32]: 9.38%; inhibition of growth at 10 µM [33]: 0.21%; inhibition of growth at 10 µM [34]: 5.55%; inhibition of growth at 10 µM [35]: 9.66% |
| COc1cc2oc(-c3cccc(NC(=O)c4ccc5c(c4)OCO5)c3)cc(=O)c2c(O)c1OC | -1.42 | 25.8 | 11.4 | 33.8 | 13.5 | 32.6 | 47.6 | 0.04 | 41.4 | 25.9 | 9.48 | 15.3 | 30.5 | 9.76 | 19 | 2.12 | 41.5 | 26.1 | 15 | 15.2 | inhibition of growth at 10 µM [21]: 5.39%; inhibition of growth at 10 µM [22]: 1.48%; inhibition of growth at 10 µM [23]: -4.7%; inhibition of growth at 10 µM [24]: 11.7%; inhibition of growth at 10 µM [25]: 15.8%; inhibition of growth at 10 µM [26]: 17.2%; inhibition of growth at 10 µM [27]: 55.4%; inhibition of growth at 10 µM [28]: 20.6%; inhibition of growth at 10 µM [29]: 37.8%; inhibition of growth at 10 µM [30]: 16.7%; inhibition of growth at 10 µM [31]: 13.4%; inhibition of growth at 10 µM [32]: 17.6%; inhibition of growth at 10 µM [33]: 47.9%; inhibition of growth at 10 µM [34]: 7.67%; inhibition of growth at 10 µM [35]: 29.9% |
